Test results as given in ChEMBL document CHEMBL5385902, “Synthesis of urea and thiourea derivatives of C20-epi-aminosalinomycin and their activity against Trypanosoma brucei” (Eur J Med Chem, 2023).
Converted amounts (≈) assume the structure as drawn. The source made the active and inactive calls. No cut-off for these calls is given here.

Key:
Trypanosoma brucei [1] = experiment: Trypanocidal activity against bloodstream form of Trypanosoma brucei 427-221a assessed as parasite killing incubated for 24 hrs by microscopic analysis; format: functional
Procedure, shortened: (§1)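 Bloodstream-form T. brucei 427-221a seeded at 1 × 10^4 mL^-1 or HL-60 cells at 5 × 10^4 mL^-1 in Baltz medium with 16.7% heat-inactivated bovine serum, 0.9% DMSO, 10-fold dilutions 100 μM to 100 nM; 37 °C, 5% CO2. MIC, concentration killing all cells, determined microscopically. Possible values 100 μM down to […].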

Trypanosoma brucei [2] = experiment: Trypanocidal activity against bloodstream form of Trypanosoma brucei 427-221a assessed as inhibition of parasite growth incubated for 24 hrs and measured at 48 hrs following resazurin challenge by resazurin assay; format: functional; details: time 72 hrs
Procedure, shortened: (§2)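 Bloodstream-form T. brucei 427-221a (1 × 10^4 mL^-1) or HL-60 cells (5 × 10^4 mL^-1) in Baltz medium with 16.7% heat-inactivated bovine serum, 0.9% DMSO, 10-fold dilutions 100 μM to 100 nM; 37 °C, 5% CO2, 24 h. Resazurin then added, 48 h more; absorbance 570 nm, reference 630 nm. GI50 by linear interpolation; mean and SD of three independent experiments.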

[3] = Cytotoxicity against human HL-60 cells assessed as cell killing incubated for 24 hrs by microscopic analysis; format: toxicity, cell-based; details: read-out: MIC; procedure, shortened: as §1
[4] = Cytotoxicity against human HL-60 cells assessed as inhibition of cell growth incubated for 24 hrs and measured at 48 hrs following resazurin challenge by resazurin assay; format: toxicity, cell-based; procedure, shortened: as §2
[5] = Selectivity index, ratio of MIC for cytotoxicity against human HL60 cells to MIC for Trypanocidal activity against bloodstream form of Trypanosoma brucei 427-221a; format: toxicity, cell-based; details: read-out: Selectivity Index
[6] = Selectivity index, ratio of GI50 for cytotoxicity against human HL60 cells to GI50 for Trypanocidal activity against bloodstream form of Trypanosoma brucei 427-221a; format: toxicity, cell-based; details: read-out: RatioGI50
Procedure, shortened: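 Ratio of HL-60 GI50 to T. brucei GI50. Both from the resazurin assay in Baltz medium with 16.7% heat-inactivated bovine serum and 0.9% DMSO, 10-fold dilutions 100 μM to 100 nM, 24 h then 48 h with resazurin. GI50 by linear interpolation, three independent experiments.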

Trypanosoma brucei [7] = experiment: Trypanocidal activity against bloodstream form of Trypanosoma brucei 427-221a assessed as increase in cell swelling activity at 100 uM measured every 10 min for 60 mins by light scattering method; format: functional, organism-based
Procedure, shortened: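 Light-scattering cell-volume assay. 1 × 10^7 bloodstream-form T. brucei 427-221a in 200 μL Baltz medium with 100 μM compound and 0.9% DMSO; controls with DMSO only. Absorbance at 490 nm read every 10 min for 60 min; falling absorbance indicates cell swelling. Rate constant k of the absorbance decrease derived. Means of three independent experiments.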

[8] = Lipophilicity, log P of the compound; format: physicochemical; details: octanol/water

Row | SMILES | MIC (Trypanosoma brucei [1]) [µM] | GI50 (Trypanosoma brucei [2]) [µM] | MCC at 24 h [3] [µM] | GI50 at 72 h [4] [µM] | selectivity ratio [5] | selectivity ratio [6] | Activity (Trypanosoma brucei [7]) | logP [8]
1 | CC[C@@H](C(=O)[C@@H](C)[C@@H](O)[C@H](C)[C@@H]1O[C@@H]([C@@H](CC)C(=O)O)CC[C@@H]1C)[C@H]1O[C@]2(C=C[C@H](N)[C@]3(CC[C@@](C)([C@H]4CC[C@](O)(CC)[C@H](C)O4)O3)O2)[C@H](C)C[C@@H]1C | 10 (≈ 7.5 µg/mL) | 3.3 | 100 | 83.2 | 10 | 25.2 | inactive | –
2 | CC[n+]1c(-c2ccccc2)c2cc(N)ccc2c2ccc(N)cc21 [HOMIDIUM BROMIDE] | 10 | 0.087 | 10 | 6.4 | 1 | 73.6 | – | –
3 | CC[C@@H](C(=O)[C@@H](C)[C@@H](O)[C@H](C)[C@@H]1O[C@@H]([C@@H](CC)C(=O)O)CC[C@@H]1C)[C@H]1O[C@]2(C=C[C@H](NC(=O)NCCCl)[C@]3(CC[C@@](C)([C@H]4CC[C@](O)(CC)[C@H](C)O4)O3)O2)[C@H](C)C[C@@H]1C | 10 (≈ 8.56 µg/mL) | 3.2 | 100 | 38.5 | 10 | 12 | – | –
4 | CC[C@@H](C(=O)[C@@H](C)[C@@H](O)[C@H](C)[C@@H]1O[C@@H]([C@@H](CC)C(=O)O)CC[C@@H]1C)[C@H]1O[C@]2(C=C[C@H](NC(=O)NCCCCl)[C@]3(CC[C@@](C)([C@H]4CC[C@](O)(CC)[C@H](C)O4)O3)O2)[C@H](C)C[C@@H]1C | 10 (≈ 8.7 µg/mL) | 2.3 | 100 | 18.1 | 10 | 7.9 | – | –
5 | CC[C@@H](C(=O)[C@@H](C)[C@@H](O)[C@H](C)[C@@H]1O[C@@H]([C@@H](CC)C(=O)O)CC[C@@H]1C)[C@H]1O[C@]2(C=C[C@H](NC(=O)Nc3ccccc3)[C@]3(CC[C@@](C)([C@H]4CC[C@](O)(CC)[C@H](C)O4)O3)O2)[C@H](C)C[C@@H]1C | 10 (≈ 8.69 µg/mL) | 2.9 | 100 | 44.9 | 10 | 15.5 | – | –
6 | CC[C@@H](C(=O)[C@@H](C)[C@@H](O)[C@H](C)[C@@H]1O[C@@H]([C@@H](CC)C(=O)O)CC[C@@H]1C)[C@H]1O[C@]2(C=C[C@H](NC(=S)Nc3ccccc3)[C@]3(CC[C@@](C)([C@H]4CC[C@](O)(CC)[C@H](C)O4)O3)O2)[C@H](C)C[C@@H]1C | 1 (≈ 0.885 µg/mL) | 0.22 | 10 | 8.9 | 10 | 40.5 | Active | –
7 | CC[C@@H](C(=O)[C@@H](C)[C@@H](O)[C@H](C)[C@@H]1O[C@@H]([C@@H](CC)C(=O)O)CC[C@@H]1C)[C@H]1O[C@]2(C=C[C@@H](O)[C@]3(CC[C@@](C)([C@H]4CC[C@](O)(CC)[C@H](C)O4)O3)O2)[C@H](C)C[C@@H]1C [SALINOMYCIN] | 1 (≈ 0.751 µg/mL) | 0.27 | 100 | 20 | 100 | 74.1 | Active | > 6.2
8 | C=CCNC(=S)N[C@H]1C=C[C@]2(O[C@H]([C@@H](CC)C(=O)[C@@H](C)[C@@H](O)[C@H](C)[C@@H]3O[C@@H]([C@@H](CC)C(=O)O)CC[C@@H]3C)[C@@H](C)C[C@H]2C)O[C@@]12CC[C@@](C)([C@H]1CC[C@](O)(CC)[C@H](C)O1)O2 | 1 (≈ 0.849 µg/mL) | 0.31 | 100 | 15.1 | 100 | 48.7 | – | –
9 | CCCNC(=O)N[C@H]1C=C[C@]2(O[C@H]([C@@H](CC)C(=O)[C@@H](C)[C@@H](O)[C@H](C)[C@@H]3O[C@@H]([C@@H](CC)C(=O)O)CC[C@@H]3C)[C@@H](C)C[C@H]2C)O[C@@]12CC[C@@](C)([C@H]1CC[C@](O)(CC)[C@H](C)O1)O2 | 10 (≈ 8.35 µg/mL) | 2.9 | 100 | 36.7 | 10 | 12.7 | – | –
10 | CCCCCCCCNC(=O)N[C@H]1C=C[C@]2(O[C@H]([C@@H](CC)C(=O)[C@@H](C)[C@@H](O)[C@H](C)[C@@H]3O[C@@H]([C@@H](CC)C(=O)O)CC[C@@H]3C)[C@@H](C)C[C@H]2C)O[C@@]12CC[C@@](C)([C@H]1CC[C@](O)(CC)[C@H](C)O1)O2 | 1 (≈ 0.905 µg/mL) | 0.27 | 10 | 6.3 | 10 | 23.3 | – | –
11 | C=CCNC(=O)N[C@H]1C=C[C@]2(O[C@H]([C@@H](CC)C(=O)[C@@H](C)[C@@H](O)[C@H](C)[C@@H]3O[C@@H]([C@@H](CC)C(=O)O)CC[C@@H]3C)[C@@H](C)C[C@H]2C)O[C@@]12CC[C@@](C)([C@H]1CC[C@](O)(CC)[C@H](C)O1)O2 | 10 (≈ 8.33 µg/mL) | 3.2 | 100 | 38.3 | 10 | 12 | – | –
12 | Cc1ccc(C(=O)Nc2ccc(S(=O)(=O)O)c3cc(S(=O)(=O)O)cc(S(=O)(=O)O)c23)cc1NC(=O)c1cccc(NC(=O)Nc2cccc(C(=O)Nc3cc(C(=O)Nc4ccc(S(=O)(=O)O)c5cc(S(=O)(=O)O)cc(S(=O)(=O)O)c45)ccc3C)c2)c1 [SURAMIN] | 0.1 (≈ 0.13 µg/mL) | 0.039 | > 100 | > 100 | > 1000 | > 2560 | – | –
13 | CCCCNC(=S)N[C@H]1C=C[C@]2(O[C@H]([C@@H](CC)C(=O)[C@@H](C)[C@@H](O)[C@H](C)[C@@H]3O[C@@H]([C@@H](CC)C(=O)O)CC[C@@H]3C)[C@@H](C)C[C@H]2C)O[C@@]12CC[C@@](C)([C@H]1CC[C@](O)(CC)[C@H](C)O1)O2 | 1 (≈ 0.865 µg/mL) | 0.18 | 10 | 8.4 | 10 | 46.7 | Active | –
14 | CCCCNC(=O)N[C@H]1C=C[C@]2(O[C@H]([C@@H](CC)C(=O)[C@@H](C)[C@@H](O)[C@H](C)[C@@H]3O[C@@H]([C@@H](CC)C(=O)O)CC[C@@H]3C)[C@@H](C)C[C@H]2C)O[C@@]12CC[C@@](C)([C@H]1CC[C@](O)(CC)[C@H](C)O1)O2 | 1 (≈ 0.849 µg/mL) | 0.36 | 100 | 19.8 | 100 | 55 | Active | –
15 | CC[C@@H](C(=O)[C@@H](C)[C@@H](O)[C@H](C)[C@@H]1O[C@@H]([C@@H](CC)C(=O)O)CC[C@@H]1C)[C@H]1O[C@]2(C=C[C@H](NC(=O)Nc3cccc4ccccc34)[C@]3(CC[C@@](C)([C@H]4CC[C@](O)(CC)[C@H](C)O4)O3)O2)[C@H](C)C[C@@H]1C | 10 (≈ 9.19 µg/mL) | 1.9 | 100 | 13.5 | 10 | 7.1 | – | –
16 | CCNC(=O)N[C@H]1C=C[C@]2(O[C@H]([C@@H](CC)C(=O)[C@@H](C)[C@@H](O)[C@H](C)[C@@H]3O[C@@H]([C@@H](CC)C(=O)O)CC[C@@H]3C)[C@@H](C)C[C@H]2C)O[C@@]12CC[C@@](C)([C@H]1CC[C@](O)(CC)[C@H](C)O1)O2 | 10 (≈ 8.21 µg/mL) | 3.2 | 100 | 42 | 10 | 13.1 | – | –
17 | CC[C@@H](C(=O)[C@@H](C)[C@@H](O)[C@H](C)[C@@H]1O[C@@H]([C@@H](CC)C(=O)O)CC[C@@H]1C)[C@H]1O[C@]2(C=C[C@H](NC(=O)NCc3ccccc3)[C@]3(CC[C@@](C)([C@H]4CC[C@](O)(CC)[C@H](C)O4)O3)O2)[C@H](C)C[C@@H]1C | 10 (≈ 8.83 µg/mL) | 1.5 | 100 | 16.7 | 10 | 11.1 | – | –
18 | CCNC(=S)N[C@H]1C=C[C@]2(O[C@H]([C@@H](CC)C(=O)[C@@H](C)[C@@H](O)[C@H](C)[C@@H]3O[C@@H]([C@@H](CC)C(=O)O)CC[C@@H]3C)[C@@H](C)C[C@H]2C)O[C@@]12CC[C@@](C)([C@H]1CC[C@](O)(CC)[C@H](C)O1)O2 | 1 (≈ 0.837 µg/mL) | 0.33 | 100 | 18.5 | 100 | 56.1 | – | –
